Data as given in ChEMBL document CHEMBL1821727, “Design, synthesis, and pharmacological evaluation of novel hybrid compounds to treat sickle cell disease symptoms” (J Med Chem, 2011).
Active and inactive are the calls of the source. The calls are words filed in the database; no cut-off is given here.

How the values were obtained:
[1] = system: Mus musculus; assay: Antiinflammatory activity in Swiss albino mouse assessed as inhibition of capsaicin-induced ear edema at 300 umol/kg, po administered 1 hr before capsaicin challenge measured after 30 mins relative to control; assay type: functional
Outline: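 Female Swiss mice, 8 weeks old, groups of six; oral dosing at 300 μmol/kg as suspension in arabic gum, vehicle controls 10 mL/kg po; left ear given acetone. Killed 30 min after capsaicin; 7 mm ear punches weighed, edema = treated right minus untreated left ear weight; % inhibition vs vehicle control; mean ± SEM, n = 8, ANOVA/Dunnett.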

[2] = system: Mus musculus; assay: Antiinflammatory activity in Swiss albino mouse peritonitis model assessed as reduction in thioglycollate-induced of leukocyte migration at 300 umol/kg, po administered 1 hr before thioglycollate challenge measured after 4 hrs; assay type: functional, organism-based
Outline: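 Mice dosed at 300 μmol/kg po in arabic gum, then 1 h later given 1 mL 3% thioglycollate ip. Killed at 4 h, peritoneum washed with 1.5 mL cold PBS; exudate cells recovered and total cells counted in Neubauer chamber; exudate >98% neutrophils. Mean ± SEM, at least six animals, ANOVA/Dunnett vs vehicle.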

[3] = system: Blood; assay: Genotoxicity in mouse peripheral blood by micronucleus test; assay type: toxicity, tissue-based
[4] = system: Salmonella typhimurium; assay: Mutagenic activity in Salmonella Typhimurium TA100 preincubated for 20 to 30 mins; assay type: toxicity, organism-based; conditions: salmonella enterica subsp. enterica serovar typhimurium
[5] = system: Salmonella typhimurium; assay: Mutagenic activity in Salmonella Typhimurium TA102 preincubated for 20 to 30 mins; assay type: toxicity, organism-based; conditions: salmonella enterica subsp. enterica serovar typhimurium
[6] = system: Mus musculus; assay: Antinociceptive activity in Swiss albino mouse assessed as reduction in acetic acid-induced abdominal constrictions at 100 umol/kg, po administered 1 hr before acetic acid challenge measured for 20 mins relative to control; assay type: functional, Abdomen; design: scale not given: the % may be the effect or the level left
Outline: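 Constrictions counted for 20 min starting 10 min after injection; % inhibition vs vehicle group; mean ± SEM, 10 animals per group, Student's t test.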

[7] = Antiinflammatory activity in knockout-transgenic sickle cell mouse monocytes assessed as TNFalpha level at 100 uM administered 30 mins before LPS challenge measured after […] by ELISA; assay type: functional, Monocyte
Outline: (§1)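 Blood drawn by intracardiac puncture from anesthetized adult knockout-transgenic sickle cell mice; mononuclear cells isolated on Ficoll, adhered 2 h in DMEM + 10% calf serum (5% CO2, 37 °C), monocyte purity >90% by May-Giemsa. Compounds (100 or 300 μM; dexamethasone 1 μM) added 30 min before LPS 1 μg/mL; supernatant TNFα by ELISA after 20 h. Mean ± SEM, N ≥ 4 experiments.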

[8] = Antiinflammatory activity in knockout-transgenic sickle cell mouse monocytes assessed as TNFalpha level at 300 uM administered 30 mins before LPS challenge measured after […] by ELISA; assay type: functional, Monocyte; outline: as §1
[9] = Antiinflammatory activity in knockout-transgenic sickle cell mouse monocytes assessed as inhibition of LPS-induced TNFalpha production at 1 uM administered 30 mins before LPS challenge […]; assay type: functional, Monocyte
[10] = Antiinflammatory activity in knockout-transgenic sickle cell mouse monocytes assessed as inhibition of LPS-induced TNFalpha production at 300 uM administered 30 mins before LPS challenge […]; assay type: functional, Monocyte
[11] = Antiinflammatory activity in knockout-transgenic sickle cell mouse monocytes assessed as inhibition of LPS-induced TNFalpha production at 100 uM administered 30 mins before LPS challenge […]; assay type: functional, Monocyte

Compound | inhibition in vivo at 300 µmol/kg [1] [%] | Activity [2] | Activity [3] | Activity [4] | Activity [5] | further results
O=C1c2ccccc2C(=O)N1CO[N+](=O)[O-] | 43 | Active | Non-toxic | Non-toxic | Non-toxic | 
O=C1c2ccccc2C(=O)N1CCO[N+](=O)[O-] | 43 | Active | Non-toxic | Non-toxic | Non-toxic | Activity [6]: 25%
NC(=O)NO [HYDROXYUREA] |  |  |  |  |  | Activity [7]: 463.3 pg/mL; Activity [8]: 579.8 pg/mL
O=C1CCC(N2C(=O)c3ccccc3C2=O)C(=O)N1CO[N+](=O)[O-] (stereo unspecified) | 43 | Active | Non-toxic | Non-toxic | Non-toxic | 
O=C1c2ccccc2C(=O)N1c1ccc(CCO[N+](=O)[O-])cc1 | 43 | Active | Non-toxic | Non-toxic | Non-toxic | 
COc1ccc2c(c1)c(CC(=O)O)c(C)n2C(=O)c1ccc(Cl)cc1 |  |  |  |  |  | inhibition [1]: Active
C[C@@H]1C[C@H]2[C@@H]3CCC4=CC(=O)C=C[C@]4(C)[C@@]3(F)[C@@H](O)C[C@]2(C)[C@@]1(O)C(=O)CO [DEXAMETHASONE] |  |  |  |  |  | inhibition (INH) [9]: 83%
O=C1c2ccccc2C(=O)N1c1ccc(CO[N+](=O)[O-])cc1 | 43 | Active | Non-toxic | Non-toxic | Non-toxic | Activity [6]: 66%; inhibition (INH) [10]: 84%; inhibition (INH) [11]: 67%
O=C1c2ccccc2C(=O)N1c1cccc(CO[N+](=O)[O-])c1 | 65 | Active | Non-toxic | Non-toxic | Non-toxic | inhibition (INH) [10]: 91%; inhibition (INH) [11]: 45%
Cc1c(N(C)CS(=O)(=O)O)c(=O)n(-c2ccccc2)n1C |  |  |  |  |  | Activity ([6]; Abdomen): inactive
